Source: PubChem BioAssay (several laboratories)
Hits are enriched below; roughly 2.6% of the tested compounds scored in any of these assays.
SMARCA2 act: activators of SMARCA2 function; hit rate 1% among 370,000; MG213 cells, MMTV-luciferase reporter, dexamethasone, overnight; activation, % at 9.1 µM; in the data active = activation above about 7.8%
ASAP1 inh: blocks human ASAP1-stimulated Arf1 GTP hydrolysis. hit rate 0.19% among 360,000. inhibition, % at 16.5 µM. GDP FP detection. AID 624377. Q9ULH1; in the data active = inhibition above about 25%
Target sequence (Q9ULH1 325-724 limits assumed): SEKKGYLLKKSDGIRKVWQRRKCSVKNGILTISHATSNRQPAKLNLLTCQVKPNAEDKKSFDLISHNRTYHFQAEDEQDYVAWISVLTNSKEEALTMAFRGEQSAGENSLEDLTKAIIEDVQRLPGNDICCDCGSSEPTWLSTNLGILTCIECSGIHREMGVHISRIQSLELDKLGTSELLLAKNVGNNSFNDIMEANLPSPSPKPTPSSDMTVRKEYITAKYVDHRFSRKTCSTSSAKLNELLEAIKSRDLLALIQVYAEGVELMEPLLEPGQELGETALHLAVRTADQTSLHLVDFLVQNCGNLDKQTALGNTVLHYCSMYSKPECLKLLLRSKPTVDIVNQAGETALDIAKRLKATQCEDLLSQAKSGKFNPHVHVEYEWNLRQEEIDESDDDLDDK
ARFGAP1 inhibitor: inhibitors of rat ARFGAP1 | Arfgap1-stimulated ARF1 GTP hydrolysis, GDP FP detection | inhibition, % at 16.5 µM | hit rate 0.26% among 360,000 | AID 651572;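 active = inhibition above a per-plate limit, mean inhibition of low control wells plus 3 SD, cut at about 25% in these data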
Target sequence (Q62848 1-136 limits assumed): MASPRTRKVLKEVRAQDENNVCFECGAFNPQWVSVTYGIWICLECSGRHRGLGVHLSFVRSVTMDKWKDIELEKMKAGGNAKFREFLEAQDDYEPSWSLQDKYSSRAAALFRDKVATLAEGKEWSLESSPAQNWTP
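Material – truncated rat Arfgap1 GAP domain · Buffer or medium – HEPES-based buffer, pH 7.5 · Reagent – human ARF1(Δ1-17)-GTP substrate · Dosing – 16.5 µM single point, 1.26% DMSO · Schedule – GTP hydrolysis reaction 2 h at 25 °C · Technique – GDP detection by fluorescence polarization · Benchmarks – No-Arfgap1 wells (100%) versus DMSO full-reaction wells (0%) · Repeats – single replicate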
esBAF inh: blocks esBAF chromatin remodeling in mouse ES cells | reporter increase, % at 12.5 µM | hit rate 2% among 350,000 | Bmi1-luciferase knock-in reporter, 24 h; 100% = twice the neutral-well signal | AID 602393; in the data active = activation above about 40%;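 also: a rise in the Bmi1 reporter signal indicates esBAF inhibition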
Numbers stand for hits.

What do the screens show for `O=S(=O)(c1ccc(-c2nnc(SCc3ccccc3)o2)cc1)N1CCCC1`?
SMARCA2 act: inactive; ASAP1 inh: inactive; ARFGAP1 inhibitor: inactive; esBAF inh: inactive

How did CC(C)NC(=O)N(C)C[C@H]1Oc2c(NC(=O)C3CC3)cccc2C(=O)N([C@@H](C)CO)C[C@@H]1C do in these assays?
esBAF inh: inactive

Results for c1cc(-c2cc3nc(NC4CCCCC4)ccn3n2)ccc1OCCN1CCOCC1 ?
SMARCA2 act: inactive; ASAP1 inh: inactive; ARFGAP1 inhibitor: inactive; esBAF inh: 50

How did CO[C@@H]1CN(C)C(=O)c2cc(NC(=O)c3cccc(F)c3)ccc2OC[C@H](C)NC[C@H]1C do in these assays?
esBAF inh: inactive

Results for CCCOc1c(Br)cc(C2C3=C(CCCC3=O)N(CC)C3=C2C(=O)CCC3)cc1OC ?
SMARCA2 act: inactive; ASAP1 inh: inactive; ARFGAP1 inhibitor: inactive; esBAF inh: 44

What do the screens show for `CCOC(=O)CC(=O)COc1nc2cc3c(nc2o1)CCCC3`?
SMARCA2 act: inactive; ASAP1 inh: inactive; ARFGAP1 inhibitor: inactive; esBAF inh: 59

What do the screens show for `COc1cc(NC(=O)C/C(C)=N/NC(=O)c2ccccn2)c(OC)cc1Cl`?
SMARCA2 act: inactive; ASAP1 inh: inactive; ARFGAP1 inhibitor: inactive; esBAF inh: inactive

What do the screens show for `COc1ccc(Cc2c(-c3cccc(Br)c3)nc3ccc(Cl)cn23)c(C)c1`?
SMARCA2 act: inactive; ASAP1 inh: inactive; ARFGAP1 inhibitor: inactive; esBAF inh: 57.7

Results for Cc1ccc(S(=O)(=O)Nc2ccc3c(c2)C(=O)N([C@H](C)CO)C[C@@H](C)[C@H](CN(C)C(=O)Nc2ccc4c(c2)OCO4)O3)cc1 ?
esBAF inh: inactive

Results for O=C(Nc1ccc(C(F)(F)F)cc1)c1ccc2ncsc2c1 ?
SMARCA2 act: inactive; ASAP1 inh: inactive; ARFGAP1 inhibitor: inactive; esBAF inh: 58

Results for CCOC(=O)c1ccc(NC(=O)C23CCC(C)(C(=O)O2)C3(C)C)cc1 (stereo not drawn) ?
SMARCA2 act: inactive; ASAP1 inh: inactive; ARFGAP1 inhibitor: inactive; esBAF inh: 54.9

Results for COc1ccc(Nc2nc(C)c3ccccc3n2)cc1 ?
SMARCA2 act: inactive; ASAP1 inh: inactive; ARFGAP1 inhibitor: inactive; esBAF inh: 75

What do the screens show for `c1cncc(C2Nc3ccccc3-c3nc4ccccc4n32)c1` (stereo not drawn)?
SMARCA2 act: inactive; ASAP1 inh: inactive; ARFGAP1 inhibitor: inactive; esBAF inh: 59.3

Results for Cc1nc2ccc(NC(=O)c3ccc4ccccc4n3)cc2s1 ?
SMARCA2 act: inactive; ASAP1 inh: inactive; ARFGAP1 inhibitor: inactive

What do the screens show for `CCCc1ccc(OCc2ccc(C(=O)N3CCN(c4ccccn4)CC3)o2)c(OC)c1`?
SMARCA2 act: inactive; ASAP1 inh: inactive; ARFGAP1 inhibitor: inactive; esBAF inh: 45

Results for CC(=O)Nc1cccc(Nc2nc(-c3ccccc3)nc3ccccc23)c1 ?
SMARCA2 act: inactive; ASAP1 inh: inactive; ARFGAP1 inhibitor: inactive

How did Cc1noc(C)c1-c1ccc(C(=O)NCc2ccccc2)c2occc12 do in these assays?
SMARCA2 act: inactive; ASAP1 inh: inactive; ARFGAP1 inhibitor: inactive; esBAF inh: inactive

How did CCOc1ccc(OCC(=O)Nc2ccc(N3CCCCC3)cc2)cc1 do in these assays?
SMARCA2 act: inactive; ASAP1 inh: inactive; ARFGAP1 inhibitor: inactive; esBAF inh: inactive

Results for COc1cc(CCC(=O)OCC(=O)Nc2ccc(F)c(F)c2F)cc(OC)c1OC ?
SMARCA2 act: inactive; ASAP1 inh: inactive; ARFGAP1 inhibitor: inactive; esBAF inh: inactive

Results for COc1cc(CNc2ccc3[nH]c(=O)[nH]c3c2)ccc1OCc1ccccc1F ?
SMARCA2 act: inactive; ASAP1 inh: inactive; ARFGAP1 inhibitor: inactive; esBAF inh: 46.8

What do the screens show for `CC(=O)Nc1nc2c(s1)CCc1ccccc1-2`?
SMARCA2 act: inactive; ASAP1 inh: inactive; ARFGAP1 inhibitor: inactive; esBAF inh: inactive

Results for CCOC(=O)Cc1csc(NC(=O)CN2C(=O)c3ccccc3C2=O)n1 ?
SMARCA2 act: inactive; ASAP1 inh: inactive; ARFGAP1 inhibitor: inactive

How did CC1=C/C(=C(\c2cc(C)c(O)c(Br)c2)c2ccccc2S(=O)(=O)O)C=C(Br)C1=O do in these assays?
SMARCA2 act: inactive; ASAP1 inh: inactive; ARFGAP1 inhibitor: 30; esBAF inh: inactive

Results for N#Cc1ccccc1NC(=O)CSc1nccn1CCc1ccccc1 ?
SMARCA2 act: inactive; ASAP1 inh: inactive; ARFGAP1 inhibitor: inactive; esBAF inh: 56.0

How did Cc1ccsc1C(=O)Nc1nnc(-c2ccco2)o1 do in these assays?
SMARCA2 act: inactive; ASAP1 inh: inactive; ARFGAP1 inhibitor: inactive; esBAF inh: 43

Results for Clc1ccc(SCc2cc(N3CCOCC3)nc(-c3ccccn3)n2)cc1 ?
SMARCA2 act: inactive; ASAP1 inh: inactive; ARFGAP1 inhibitor: inactive

What do the screens show for `O=C(Nc1ccccc1Cl)c1csc(-c2cccnc2)n1`?
SMARCA2 act: inactive; ASAP1 inh: inactive; ARFGAP1 inhibitor: inactive; esBAF inh: 59

What do the screens show for `COCCn1c(SCC(=O)Nc2ccc(NC(C)=O)cc2)nc2ccccc2c1=O`?
SMARCA2 act: inactive; ASAP1 inh: inactive; ARFGAP1 inhibitor: inactive; esBAF inh: inactive

How did Cc1nn(-c2ccccc2)c(Cl)c1C1C(C#N)=C(N)OC2=C1C(=O)CC(C)(C)C2 (stereo not drawn) do in these assays?
SMARCA2 act: inactive; ASAP1 inh: inactive; ARFGAP1 inhibitor: inactive; esBAF inh: inactive

Results for COc1ccc(Cc2c(C(C)(C)C)nc3ccc(Br)cn23)c(C)c1 ?
SMARCA2 act: inactive; ASAP1 inh: inactive; ARFGAP1 inhibitor: inactive; esBAF inh: inactive

How did Cc1cc(OCc2cc(C(=O)NC(C)c3cnn(C)c3)no2)cc(C)c1Cl (stereo not drawn) do in these assays?
SMARCA2 act: inactive; ASAP1 inh: inactive; ARFGAP1 inhibitor: inactive; esBAF inh: 71.9

Results for Cc1cc(C)c(C(=O)CN2C(=O)NC3(CCCCC3)C2=O)cc1C ?
SMARCA2 act: inactive; ASAP1 inh: inactive; ARFGAP1 inhibitor: inactive

Results for N#Cc1ccccc1OCC(=O)NC1CCCCCC1 ?
SMARCA2 act: inactive; ASAP1 inh: inactive; ARFGAP1 inhibitor: inactive; esBAF inh: 46.0

Results for CCC(=O)N[C@H]1CC[C@@H](CCn2cc(CN(C)C)nn2)O[C@@H]1CO ?
esBAF inh: inactive

Results for O=C(C[C@@H]1C=C[C@H](NC(=O)c2ccncc2)[C@H](CO)O1)NCC1CCCCC1 ?
esBAF inh: inactive

What do the screens show for `Cc1cc(C)cc(C(=O)NCCCc2ccccc2)c1`?
SMARCA2 act: inactive; ASAP1 inh: inactive; ARFGAP1 inhibitor: inactive; esBAF inh: inactive

Results for Cc1cc(/C=C2\C(=O)NN(c3ccccc3)C2=O)c(C)n1-c1ccccc1O ?
SMARCA2 act: inactive; ASAP1 inh: inactive; ARFGAP1 inhibitor: inactive; esBAF inh: 58

How did O=C(CCc1c[nH]c2ccccc12)Nc1ccc(Nc2ccncc2)cc1 do in these assays?
SMARCA2 act: inactive; ASAP1 inh: inactive; ARFGAP1 inhibitor: inactive

Results for Cc1ccc(NC(=O)c2ccc(-n3cccn3)c([N+](=O)[O-])c2)cc1 ?
SMARCA2 act: inactive; ASAP1 inh: inactive; ARFGAP1 inhibitor: inactive; esBAF inh: inactive

How did CC(C)Cc1ccc(-c2cc3nc(NCC4CC4)ccn3n2)cc1 do in these assays?
SMARCA2 act: inactive; ASAP1 inh: inactive; ARFGAP1 inhibitor: inactive; esBAF inh: 83

Results for CCc1ccc2nc(NC(=O)C3CCN(c4ncnc5sc(C)c(C)c45)CC3)sc2c1 ?
SMARCA2 act: inactive; ASAP1 inh: inactive; ARFGAP1 inhibitor: inactive; esBAF inh: 59.5

What do the screens show for `COc1cc(OC)c(C(=O)N2CCN(c3ccccn3)CC2)cc1OC`?
SMARCA2 act: inactive; ASAP1 inh: inactive; ARFGAP1 inhibitor: inactive; esBAF inh: inactive
